From ChEMBL document CHEMBL1135505, “Synthesis and pharmacology of benzoxazines as highly selective antagonists at M(4) muscarinic receptors” (J Med Chem, 2002)

Columns and labels:
Type in all cases: cell-based
[1] = target: T1, Muscarinic acetylcholine receptor M2 (Homo sapiens, UniProt P08172); test: Inhibition of [3H]-NMS binding to human muscarinic acetylcholine receptor M2 in transfected CHO cells.
T1 sequence (P08172 whole entry): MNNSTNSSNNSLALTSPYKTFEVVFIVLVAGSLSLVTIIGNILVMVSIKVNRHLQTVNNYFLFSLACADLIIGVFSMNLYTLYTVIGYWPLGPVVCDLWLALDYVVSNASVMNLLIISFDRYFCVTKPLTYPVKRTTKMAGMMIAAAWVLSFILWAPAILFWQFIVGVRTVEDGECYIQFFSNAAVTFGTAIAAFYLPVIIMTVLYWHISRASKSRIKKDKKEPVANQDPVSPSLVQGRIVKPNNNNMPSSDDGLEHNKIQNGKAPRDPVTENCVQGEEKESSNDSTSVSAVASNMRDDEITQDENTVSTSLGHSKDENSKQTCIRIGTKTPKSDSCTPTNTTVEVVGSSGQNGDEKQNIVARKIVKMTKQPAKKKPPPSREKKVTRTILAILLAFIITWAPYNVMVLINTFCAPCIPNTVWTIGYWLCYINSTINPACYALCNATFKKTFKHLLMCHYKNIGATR
Summary of the method: (§1)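 Membranes from CHO-K1 cells expressing one human muscarinic subtype, harvested at 70-90% confluency. Incubated in 10 mM Na+/K+ PO4 pH 7.4 with 0.1 nM [3H]NMS and test compound for 120 min at 25 °C; atropine defined nonspecific binding. Filtration and scintillation counting. IC50 by logit fit, Ki by Cheng–Prusoff with KD (nM) M1 1.28, M2 0.85, M3 0.94, M4 3.10, M5 0.79. At least three tests, geometric mean.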

[2] = target: T2, Muscarinic acetylcholine receptor M1 (Homo sapiens, UniProt P11229); test: Inhibition of [3H]NMS binding to human muscarinic acetylcholine receptor M1 in transfected CHO cells.; summary of the method: as §1
T2 sequence (P11229 whole entry): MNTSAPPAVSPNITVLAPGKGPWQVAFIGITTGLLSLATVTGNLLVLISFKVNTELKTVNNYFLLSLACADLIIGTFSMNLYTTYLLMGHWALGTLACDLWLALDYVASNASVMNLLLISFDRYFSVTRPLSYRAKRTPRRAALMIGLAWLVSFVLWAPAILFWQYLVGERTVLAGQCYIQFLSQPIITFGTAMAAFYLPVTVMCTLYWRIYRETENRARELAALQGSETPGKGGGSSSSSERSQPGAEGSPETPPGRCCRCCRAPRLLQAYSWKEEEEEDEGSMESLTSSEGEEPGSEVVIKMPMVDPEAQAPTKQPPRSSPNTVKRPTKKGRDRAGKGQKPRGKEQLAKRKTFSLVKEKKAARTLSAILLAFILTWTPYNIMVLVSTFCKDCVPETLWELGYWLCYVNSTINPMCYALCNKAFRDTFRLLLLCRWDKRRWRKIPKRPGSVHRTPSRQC

[3] = target: T3, Muscarinic acetylcholine receptor M4 (Homo sapiens, UniProt P08173); test: Inhibition of [3H]NMS binding to human muscarinic acetylcholine receptor M4 in transfected CHO cells.; summary of the method: as §1
T3 sequence (P08173 whole entry): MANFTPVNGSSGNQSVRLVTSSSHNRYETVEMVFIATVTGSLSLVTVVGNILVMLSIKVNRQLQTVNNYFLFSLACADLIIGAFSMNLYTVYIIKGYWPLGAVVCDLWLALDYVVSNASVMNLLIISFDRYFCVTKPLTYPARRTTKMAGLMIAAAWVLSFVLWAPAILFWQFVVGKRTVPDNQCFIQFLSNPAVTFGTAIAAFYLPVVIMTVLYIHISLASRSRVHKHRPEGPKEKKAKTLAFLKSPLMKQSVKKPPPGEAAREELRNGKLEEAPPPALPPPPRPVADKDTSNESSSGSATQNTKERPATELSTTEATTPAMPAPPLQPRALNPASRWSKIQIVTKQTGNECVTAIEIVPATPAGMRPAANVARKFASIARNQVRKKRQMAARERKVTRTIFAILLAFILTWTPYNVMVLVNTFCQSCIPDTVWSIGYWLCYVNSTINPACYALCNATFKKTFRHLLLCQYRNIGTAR

[4] = target: T4, Muscarinic acetylcholine receptor M5 (Homo sapiens, UniProt P08912); test: Inhibition of [3H]NMS binding to human muscarinic acetylcholine receptor M5 in transfected CHO cells.; summary of the method: as §1
T4 sequence (P08912 whole entry): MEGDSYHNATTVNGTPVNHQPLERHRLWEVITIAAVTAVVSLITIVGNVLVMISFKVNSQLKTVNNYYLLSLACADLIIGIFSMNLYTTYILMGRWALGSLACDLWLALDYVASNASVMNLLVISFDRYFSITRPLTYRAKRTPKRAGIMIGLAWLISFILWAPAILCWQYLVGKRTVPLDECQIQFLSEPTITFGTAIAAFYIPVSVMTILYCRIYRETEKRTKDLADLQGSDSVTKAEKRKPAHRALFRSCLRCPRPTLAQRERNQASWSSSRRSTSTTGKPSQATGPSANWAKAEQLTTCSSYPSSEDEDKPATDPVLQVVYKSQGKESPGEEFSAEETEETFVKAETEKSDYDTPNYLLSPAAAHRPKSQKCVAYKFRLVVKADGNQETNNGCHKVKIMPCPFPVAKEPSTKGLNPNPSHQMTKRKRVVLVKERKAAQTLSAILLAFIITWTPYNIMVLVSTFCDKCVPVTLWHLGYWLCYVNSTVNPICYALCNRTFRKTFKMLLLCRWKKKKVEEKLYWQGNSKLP

[5] = target: Muscarinic acetylcholine receptor M3 (Homo sapiens, UniProt P20309); test: Inhibition of [3H]NMS binding to human muscarinic acetylcholine receptor M3 in transfected CHO cells.; summary of the method: as §1
Chain of Muscarinic acetylcholine receptor M3 (P20309 whole entry): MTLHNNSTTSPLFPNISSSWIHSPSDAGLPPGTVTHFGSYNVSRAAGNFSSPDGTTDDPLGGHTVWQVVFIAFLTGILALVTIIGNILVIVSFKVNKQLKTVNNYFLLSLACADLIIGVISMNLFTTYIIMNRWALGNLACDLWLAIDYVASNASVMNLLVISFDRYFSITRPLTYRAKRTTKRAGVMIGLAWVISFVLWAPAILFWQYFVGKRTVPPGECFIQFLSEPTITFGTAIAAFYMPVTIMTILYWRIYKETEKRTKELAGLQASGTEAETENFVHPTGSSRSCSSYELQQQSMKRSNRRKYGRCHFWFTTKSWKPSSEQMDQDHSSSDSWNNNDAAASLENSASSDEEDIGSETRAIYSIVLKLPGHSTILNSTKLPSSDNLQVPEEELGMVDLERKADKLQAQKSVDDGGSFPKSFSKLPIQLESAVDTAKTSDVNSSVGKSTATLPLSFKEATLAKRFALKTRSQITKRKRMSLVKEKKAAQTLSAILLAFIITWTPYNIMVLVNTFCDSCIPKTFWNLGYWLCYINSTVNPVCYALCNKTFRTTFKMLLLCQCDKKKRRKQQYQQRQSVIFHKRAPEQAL

Structure (SMILES)	Ki [1]	Ki [2]	Ki [3]	Ki [4]	Ki [5]
C=CCOC(=O)c1c(C)n(Cc2ccc(OC)cc2)c2ccc3c(c12)CN1CCc2cc(OC)ccc2C1O3 (stereo not given)	240 nM	200 nM	72.4 nM	0.501 µM	676 nM
CCCc1[nH]c2ccc3c(c2c1C(=O)OCC)CN1CCc2cc(SC)ccc2C1O3 (stereo not given)	1450 nM	871 nM	1 nM	2.4 µM	100 nM
COc1ccc2c(c1)CCN1Cc3c(ccc4[nH]c(C)c(Cc5ccccc5)c34)OC21 (stereo not given)	5370 nM	2510 nM	1350 nM	1.12 µM	2040 nM
CCOC(=O)c1c(CC)[nH]c2ccc3c(c12)CN1CCc2cc(OC)ccc2C1O3 (stereo not given)	1350 nM	2190 nM	3.98 nM	3.09 µM	91.2 nM
CCCCCCc1[nH]c2ccc3c(c2c1C(=O)OCC)CN1CCc2cc(OC)ccc2C1O3 (stereo not given)	4570 nM	3090 nM	14.1 nM	> 28.2 µM	282 nM
CCOC(=O)c1c(CC)n(C)c2ccc3c(c12)CN1CCc2cc(OC)ccc2C1O3 (stereo not given)	708 nM	1510 nM	3.02 nM	3.09 µM	219 nM
CCOC(=O)c1c(CC)n(Cc2ccccc2)c2ccc3c(c12)CN1CCc2cc(OC)ccc2C1O3 (stereo not given)	372 nM	363 nM	97.7 nM	0.479 µM	50.1 nM
CCOC(=O)c1c(C)n(CC)c2ccc3c(c12)CN1CCc2cc(OC)ccc2C1O3 (stereo not given)	219 nM	1320 nM	110 nM	2.51 µM	263 nM
CCOC(=O)c1c(C)[nH]c2ccc3c(c12)CN1CCc2cc(O)ccc2C1O3 (stereo not given)	> 26900 nM	> 21900 nM	> 12300 nM	> 28.2 µM	25700 nM
CCCc1c(C(=O)OCC)c2c3c(ccc2n1C)OC1c2ccc(SC)cc2CCN1C3 (stereo not given)	3800 nM	3310 nM	2 nM	1.7 µM	229 nM
CCOC(=O)c1c(C)[nH]c2ccc3c(c12)CN1CCc2cc(OC)ccc2C1O3 (stereo not given)	537 nM	1320 nM	7.08 nM	3.39 µM	257 nM

Now from value to compound:

Ki [1]	Ki [2]	Ki [3]	Ki [4]	Ki [5]	Structure (SMILES)
7240 nM	20400 nM	11 nM	5.37 µM	457 nM	CCCCCc1[nH]c2ccc3c(c2c1C(=O)OCC)CN1CCc2cc(OC)ccc2C1O3 (stereo not given)
1350 nM	1170 nM	72.4 nM	1.12 µM	1380 nM	COc1ccc2c(c1)CCN1Cc3c(ccc4[nH]c(C)c(C(=O)OCc5ccccc5)c34)OC21 (stereo not given)
2190 nM	7590 nM	61.7 nM	6.17 µM	3090 nM	COc1ccc2c(c1)CCN1Cc3c(ccc4[nH]c(C)c(-c5nc(C)no5)c34)OC21 (stereo not given)
2190 nM	1780 nM	7.08 nM	1.95 µM	229 nM	CCOC(=O)c1c(C)[nH]c2ccc3c(c12)CN1CCc2cc(SC)ccc2C1O3 (stereo not given)
2450 nM	> 4370 nM	1950 nM	4.79 µM	5130 nM	CCOC(=O)c1c(C)[nH]c2ccc3c(c12)CN1CCc2cccc(Cl)c2C1O3 (stereo not given)
3240 nM	5130 nM	363 nM	5.37 µM	2750 nM	CCOC(=O)c1c(C)[nH]c2ccc3c(c12)CN1CCc2cc(Cl)ccc2C1O3 (stereo not given)
417 nM	1170 nM	191 nM	3.63 µM	398 nM	COC(=O)c1c(C)n(C)c2ccc3c(c12)CN1CCc2cc(OC)ccc2C1O3 (stereo not given)
513 nM	1320 nM	2 nM	3.39 µM	70.8 nM	CCCc1c(C(=O)OCC)c2c3c(ccc2n1C)OC1c2ccc(OC)cc2CCN1C3 (stereo not given)
4070 nM	21900 nM	9770 nM	19.5 µM	15500 nM	CCN(C)C(=O)c1c(C)[nH]c2ccc3c(c12)CN1CCc2cc(OC)ccc2C1O3 (stereo not given)
2340 nM	1320 nM	67.6 nM	2.51 µM	1020 nM	CCCCOC(=O)c1c(C)[nH]c2ccc3c(c12)CN1CCc2cc(OC)ccc2C1O3 (stereo not given)
513 nM	2000 nM	15.1 nM	3.72 µM	912 nM	CCOC(=O)c1c(C)n(C)c2ccc3c(c12)CN1CCc2cc(OC)ccc2C1O3 (stereo not given)
2190 nM	871 nM	3.02 nM	1.48 µM	339 nM	CCCCc1[nH]c2ccc3c(c2c1C(=O)OCC)CN1CCc2cc(SC)ccc2C1O3 (stereo not given)
1070 nM	2040 nM	2 nM	2.24 µM	70.8 nM	CCCc1[nH]c2ccc3c(c2c1C(=O)OCC)CN1CCc2cc(OC)ccc2C1O3 (stereo not given)
339 nM	13200 nM	1 nM	11.2 µM	151 nM	CCCCc1[nH]c2ccc3c(c2c1C(=O)OCC)CN1CCc2cc(OC)ccc2C1O3 (stereo not given)
1070 nM	1320 nM	15.1 nM	2.24 µM	407 nM	C=CCOC(=O)c1c(C)[nH]c2ccc3c(c12)CN1CCc2cc(OC)ccc2C1O3 (stereo not given)
